As usually defined, the Ki is a measure of affinity in units of concentration, obtained from inhibition or displacement.

We go through 1 compound from ChEMBL document CHEMBL2346497, “Synthesis of novel cognition enhancers with pyrazolo[5,1-c][1,2,4]benzotriazine core acting at γ-aminobutyric acid type A (GABA(A)) receptor” (Bioorg Med Chem, 2013).

In data set [1] the test system is Mus musculus. The experiment in a line: Anxiolytic activity in CD1 albino mouse assessed as increase in time spent in illuminated side at 3 to 10 mg/kg, po administered 30 mins prior to testing measured for 5 mins by light-dark box test. The format is functional, organism-based. The essentials:
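Light/dark box: two equal acrylic compartments, one lit by a 60 W lamp, joined by a floor-level opening. Male CD-1 mice were dosed po in 1% CMC 30 min before the test, then placed in the centre of the lit side facing away from the dark side. Over 5 min, transfers and time in the light side were recorded, n = 8 mice per group.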

Data set [2] deals with Mus musculus. The experiment in a line: Cognitive enhancing effect in CD1 albino mouse assessed as increase in retention latency at 1 to 10 mg/kg, po administered 30 mins prior to testing measured after 24 hrs by passive avoidance test relative to control. The format is functional, organism-based. Put shortly: (§1)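 Step-through passive avoidance in male CD-1 mice (22–24 g). Test drugs were given po, suspended in 1% carboxymethylcellulose at 10 ml/kg, 30 min before the training session. For the antiamnesic arm, scopolamine 1.5 mg/kg was injected immediately after punishment. Retention latency was compared with CMC-treated controls, n = 10–12 mice per group.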

The subject of data set [3] is Mus musculus. The experiment in a line: Antiamnesic activity in CD1 albino mouse assessed as reversal of scopolamine-induced amnesia at 1 mg/kg, po administered 30 mins prior to scopolamine challenge measured after 24 hrs by passive avoidance test. The format is functional, organism-based. Details: dose 1 mg/kg. Put shortly:
as §1

For data set [4], the system named is Mus musculus. Kind of data set: Anticonvulsant activity in CD1 albino mouse assessed as protection against pentylenetetrazole-induced convulsions at 10 mg/kg, po administered 30 mins prior to pentylenetetrazole challenge measured over 30 mins (reference value: 7.1%). The format is functional.
For data set [5], the system named is Mus musculus. Kind of data set: Neurotoxicity in CD1 albino mouse assessed as decrease in number of falls from rotating rod at 10 mg/kg, po by rota-rod test relative to control. It counts as toxicity, organism-based. Details: dose 10 mg/kg, route oral. The following applies: in vivo, TDE = time-dependent effect. The essentials: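 Motor coordination was tested on a rota-rod turning at 24 rpm in male CD-1 mice dosed po in 1% CMC. Falls within 30 s were counted at a pretest and at 15, 30, 45 and 60 min after dosing. Each value is the mean of five mice, compared with CMC-treated controls.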
Background: In the rotarod test animals must keep their balance on a rotating rod.

A short description of data set [6]: Displacement of [3H]Ro15-1788 from GABA-A receptor benzodiazepine binding site in bovine cerebral cortex membranes after 1 hr. It counts as cell membranes, Bos taurus, Membrane. Background: Loss of bound radioactivity is the signal in a displacement assay; it reports binding, not function.

The source made the active and inactive calls. The rule behind the calls is not given here.

Regarding `Cc1cnn2c1n[n+]([O-])c1ccc(OCc3ccncc3)cc12`, the outcome with Mus musculus [1] was inactive. In addition, the outcome in the data set with Mus musculus [2] and in the data set on Mus musculus [3] was Active. Moreover, the Activity in the data set on Mus musculus [4] is given as 0%; in the data set on Mus musculus [5] it was “tde”. This compound yielded an inhibitory constant (Ki) in data set [6] of 24.1 nM.
